ChEMBL document CHEMBL1909517, “Green synthesis and antimicrobial evaluation of some new trifluoromethyl-substituted hexahydropyrimidines by grinding” (2011)
In brackets after ≈: the same amount, converted by molar mass. Activity calls are given as the source filed them. The rule behind the calls is not given here.

Key:
Type in all cases: functional
Bacillus thuringiensis [1] = assay: Antimicrobial activity against Bacillus thuringiensis after 24 hrs by spectrophotometry
In short: (§1)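 Broth MIC read turbidimetrically. Bacteria were pre-cultured 24 h at 37 °C in LB, then held at 4 °C. Compounds active in an agar-well pre-screen (20 mg/ml DMSO, 100 µl per well, 37 °C 24 h) went forward. Dilutions of 1, 5, 10, 15 and 20 mg/ml DMSO from stock were made up to 10 ml LB and inoculated with 10 µl suspension. Triplicate tubes, 37 °C for 24 h, spectrophotometric growth read-out.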

Escherichia coli [2] = assay: Antimicrobial activity against Escherichia coli after 24 hrs by spectrophotometry; in short: as §1
Escherichia coli [3] = assay: Ratio of tetracycline MIC to compound MIC for Escherichia coli
Bacillus thuringiensis [4] = assay: Ratio of tetracycline MIC to compound MIC for Bacillus thuringiensis

Row | MIC (Bacillus thuringiensis [1]) | MIC (Escherichia coli [2]) | SMILES | Ratio (Escherichia coli [3]) | Ratio (Bacillus thuringiensis [4]) | Activity (Escherichia coli [2]) | Activity (Bacillus thuringiensis [1])
1 | 75 mg/mL (≈ 169 mM) |  | CN(C)[C@@H]1C(O)=C(C(N)=O)C(=O)[C@@]2(O)C(O)=C3C(=O)c4c(O)cccc4[C@@](C)(O)[C@H]3C[C@@H]12 [TETRACYCLINE] |  |  |  | 
2 | ≥ 20 mg/mL | ≥ 20 mg/mL | CCOC(=O)C1C(c2ccc(O)cc2)NC(=S)NC1(O)C(F)(F)F (stereo not given) | 6 | 6 |  | 
3 |  |  | CCOC(=O)C1C(c2ccc(F)cc2)NC(=S)NC1(O)C(F)(F)F (stereo not given) |  |  | inactive | inactive
4 |  |  | CCOC(=O)C1C(c2ccc([N+](=O)[O-])cc2)NC(=O)NC1(O)C(F)(F)F (stereo not given) |  |  | inactive | inactive
5 | ≥ 15 mg/mL | ≥ 15 mg/mL | CCOC(=O)C1C(c2ccc(Cl)cc2)NC(=O)NC1(O)C(F)(F)F (stereo not given) | 6 | 6 |  | 
6 |  |  | CCOC(=O)C1C(c2ccccc2)NC(=O)NC1(O)C(F)(F)F (stereo not given) |  |  | inactive | inactive
7 |  |  | CCOC(=O)C1C(c2ccc(Cl)cc2)N=C(S)NC1(O)C(F)(F)F (stereo not given) |  |  | inactive | inactive
8 | ≥ 20 mg/mL | ≥ 20 mg/mL | CCOC(=O)C1C(c2ccc(N(C)C)cc2)NC(=S)NC1(O)C(F)(F)F (stereo not given) | 6 | 6 |  | 
9 | ≥ 20 mg/mL | ≥ 20 mg/mL | CCOC(=O)C1C(c2ccc(O)cc2)NC(=O)NC1(O)C(F)(F)F (stereo not given) | 6 | 6 |  | 
10 | ≥ 20 mg/mL | ≥ 20 mg/mL | CCOC(=O)C1C(c2ccc(C)cc2)NC(=O)NC1(O)C(F)(F)F (stereo not given) | 6 | 6 |  | 
11 | ≥ 15 mg/mL | ≥ 15 mg/mL | CCOC(=O)C1C(c2ccccc2)NC(=S)NC1(O)C(F)(F)F (stereo not given) | 6 | 6 |  | 
12 | ≥ 15 mg/mL | ≥ 15 mg/mL | CCOC(=O)C1C(c2ccc(OC)cc2)NC(=S)NC1(O)C(F)(F)F (stereo not given) | 6 | 6 |  | 
13 | ≥ 20 mg/mL | ≥ 20 mg/mL | CCOC(=O)C1C(c2cccs2)NC(=O)NC1(O)C(F)(F)F (stereo not given) | 6 | 6 |  | 
14 | ≥ 20 mg/mL | ≥ 20 mg/mL | CCOC(=O)C1C(c2ccc(C)cc2)NC(=S)NC1(O)C(F)(F)F (stereo not given) | 6 | 6 |  | 
